# According to paper PMC12125705 (Journal of medicinal chemistry, 2017):
# Tests used:
# Assay in all cases: MIC by microbroth dilution
# Details in all cases: 24 h, 37 °C
# E. faecalis 29212 = format: cell-based, Enterococcus faecalis
# S. aureus 33591 = format: cell-based, Staphylococcus aureus
# A. baumanni 19606 = format: cell-based, Acinetobacter baumanni
# Outline: (§1)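 CLSI microbroth dilution in Mueller-Hinton broth. Strains were grown at 37 °C with shaking to log phase, pelleted, and resuspended in 0.85% saline to OD625 0.1. Final inoculum 5 × 10^5 CFU/mL in 96-well plates, tested in triplicate, incubated 24 h at 37 °C. Growth was read as OD at 625 nm.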
# K. pneumoniae NR15410 = format: cell-based, Klebsiella pneumoniae
# Outline: as §1
# E. coli 25922 = format: cell-based, Escherichia coli
# MRSA 33591 = format: cell-based, Staphylococcus aureus
# Outline: as §1
# S. flexneri 2457NR517 = format: cell-based, Shigella flexneri
# S. aureus 29213 = format: cell-based, Staphylococcus aureus
# S. epidermidis 12384 = format: cell-based, Staphylococcus epidermidis
# Outline: as §1
# MRSA A960649 = format: cell-based, Staphylococcus aureus
# Outline: as §1
# E. coli K12 = format: cell-based, Escherichia coli
# P. aeruginosa 27853 = format: cell-based, Pseudomonas aeruginosa
# C. freundii 4747CFAA = format: cell-based, Citrobacter freundii
# Outline: as §1
# E. faecium BM4105RF = format: cell-based, Enterococcus faecium
# E. cloacae 13047 = format: cell-based, Enterobacter cloacae
# Outline: as §1
substance,measurement,setting,value
"6-(4-Methylpiperazin-1-yl)-2-(4-(2-(4-(oct-7-ynyl)-1H-1,2,3-triazol-1-yl)ethoxy)phenyl)-1H-benzo[d]imidazole [Compound 22]",MIC E. faecalis 29212,E. faecalis 29212,16 to 32 µg/mL
same,MIC S. aureus 33591,S. aureus 33591,16 to 32 µg/mL
same,MIC A. baumanni 19606,A. baumanni 19606,>32 µg/mL
same,MIC K. pneumoniae NR15410,K. pneumoniae NR15410,>32 µg/mL
same,MIC E. coli 25922,E. coli 25922,16 µg/mL
same,MIC MRSA 33591,MRSA 33591,>32 µg/mL
same,MIC S. flexneri 2457NR517,S. flexneri 2457NR517,>32 µg/mL
same,MIC S. aureus 29213,S. aureus 29213,16 to 32 µg/mL
same,MIC S. epidermidis 12384,S. epidermidis 12384,>32 µg/mL
same,MIC MRSA A960649,MRSA A960649,>32 µg/mL
same,MIC E. coli K12,E. coli K12,16 µg/mL
same,MIC P. aeruginosa 27853,P. aeruginosa 27853,16 µg/mL
same,MIC C. freundii 4747CFAA,C. freundii 4747CFAA,>32 µg/mL
same,MIC E. faecium BM4105RF,E. faecium BM4105RF,>32 µg/mL
same,MIC E. cloacae 13047,E. cloacae 13047,>32 µg/mL
